In ChEMBL document CHEMBL1121765, “3-Phenylpiperidines. Central dopamine-autoreceptor stimulating activity” (1981):
Active and inactive are the calls of the source. No cut-off for these calls is given here.

How the values were obtained:
[1] = system: Rattus norvegicus; assay: Motor activity in reserpinized rats when 100 umol/kg was administered subcutaneously; format: functional
In short: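 Rats pretreated ip with reserpine (10 mg/kg) 6 h before testing; compound given sc in neck region, rats placed singly in photocell motility meters immediately after and motor activity recorded for 60 min, testing between 1 and 6 p.m.; saline controls; gross behaviour observed.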

[2] = target: T1, Dopamine receptor (Rattus norvegicus) (UniProt P25115+P19020+P30729+P18901+P61169); assay: Evaluation of Dopamine receptor activation in striatum of reserpinized rat; format: functional, tissue-based
[3] = target: T1, Dopamine receptor (Rattus norvegicus); assay: Dopamine receptor activation in limbic system of reserpinized rat; Inactive at >45 uM/Kg.; format: tissue-based
[4] = target: T1, Dopamine receptor (Rattus norvegicus); assay: Dopamine receptor activation in striatum of reserpinized rat; Inactive at >45 uM/Kg.; format: tissue-based
[5] = target: T1, Dopamine receptor (Rattus norvegicus); assay: Evaluation for Dopamine receptor activation in limbic system of reserpinized rat; format: tissue-based
[6] = system: Rattus norvegicus; assay: Motor activity in reserpinized rats when 2 umol/kg was administered subcutaneously

Row | SMILES | ED50 [3] | ED50 [4] | other results
1 | Br.CCCN1CCCC(c2ccc(O)c(O)c2)C1 (centres undefined) | – | – | Motor activity [1]: 522
2 | Oc1cccc(C2CCCN(C3CCCCC3)C2)c1 (centres undefined) | – | – | ED50 [2]: 45 µmol/kg
3 | CCCN1CCCC(c2cccc(C)c2)C1 (centres undefined) | inactive | inactive | –
4 | CCCN1CCCC(c2cccc(C(=O)OC)c2)C1 (centres undefined) | inactive | inactive | –
5 | CCCCCN1CCCC(c2cccc(O)c2)C1 (centres undefined) | – | – | ED50 [2]: 0.9 µmol/kg
6 | Oc1cccc(-c2cccnc2)c1 | inactive | inactive | –
7 | CCCN1CCCC(c2ccccc2O)C1 (centres undefined) | inactive | inactive | –
8 | Oc1cccc(C2CCCN(Cc3ccccc3)C2)c1 (centres undefined) | – | – | ED50 [2]: 24 µmol/kg
9 | CCCN1CCC(c2cccc(O)c2)C1 (centres undefined) | – | – | ED50 [2]: 45 µmol/kg; ED50 [5]: 45 µmol/kg
10 | CC(C)(C)CN1CCCC(c2cccc(O)c2)C1 (centres undefined) | – | – | ED50 [2]: > 2.8 µmol/kg
11 | Oc1cccc(C2CCNC2)c1 (centres undefined) | inactive | inactive | –
12 | CCCN1CCCC(c2cccc(C#N)c2)C1 (centres undefined) | inactive | inactive | –
13 | CCCN1CCCCC(c2cccc(O)c2)C1 (centres undefined) | inactive | inactive | –
14 | CCCN1CCCC(c2ccc(O)cc2)C1 (centres undefined) | inactive | inactive | –
15 | Oc1cccc(C2CN3CCC2CC3)c1 (centres undefined) | inactive | inactive | –
16 | CCCNCCc1cccc(O)c1 | – | – | ED50 [2]: 0.8 µmol/kg; ED50 [5]: 0.9 µmol/kg
17 | Oc1cccc(C2=CN3CCC2CC3)c1 | inactive | inactive | –
18 | Br.CCCN1CCCC(c2cccc(O)c2)C1 (centres undefined) | – | – | Motor activity [1]: 55
19 | CCCN1CCCC(c2cccc(CO)c2)C1 (centres undefined) | inactive | inactive | –
20 | CC(C)N1CCC(c2cccc(O)c2)C1 (centres undefined) | inactive | inactive | –
21 | CCCN1CCCC(c2cccc(C(N)=O)c2)C1 (centres undefined) | inactive | inactive | –
22 | CCCN1CCCC(c2cccc(OC)c2)C1 (centres undefined) | inactive | inactive | –
23 | CCCN1CCCC(c2cccc(N)c2)C1 (centres undefined) | inactive | inactive | –
24 | CCCN1CCCC(c2ccccc2)C1 (centres undefined) | inactive | inactive | –
25 | CN1CCCC(c2cccc(O)c2)C1 (centres undefined) | – | – | ED50 [2]: 2.5 µmol/kg
26 | CN1CCc2cccc3c2[C@H]1Cc1ccc(O)c(O)c1-3 [APOMORPHINE] | – | – | Motor activity [6]: 624
